What all share (assay type): physicochemical
The nature of data set [1]: Antioxidant activity assessed as DPPH radical scavenging activity measured as rate constant after 10 secs by UV-visible spectrophotometry. The conditions noted are these: 10 s. A digest of the protocol:
(§1)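 DPPH radical decay, antioxidant at 1.67, 16.7 or 60.0 μM. After 10 s of mixing with DPPH, A517 was read at once and then every 15 s for 5 min. The second-order rate constant k and the plateau absorbance (t → ∞) came from curve-fitting absorbance vs time under global second-order kinetics.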

Data set [2] in a line: Antioxidant activity assessed as DPPH radical scavenging activity at 1.67 uM measured as absorbance (t -> infinity) after 10 secs by UV-visible spectrophotometry. The conditions noted are these: 10 s. In outline:
as §1

Data set [3] can be described thus: Antioxidant activity assessed as DPPH radical scavenging activity at 16.7 uM measured as absorbance (t -> infinity) after 10 secs by UV-visible spectrophotometry. The conditions noted are these: 10 s. A digest of the protocol:
as §1

Data set [4] is described as follows: Antioxidant activity assessed as DPPH radical scavenging activity at 60 uM measured as absorbance (t -> infinity) after 10 secs by UV-visible spectrophotometry. The note with it: 10 s. In outline: as §1
Data set [5] in a line: Antioxidant activity assessed as hydroxyl radical scavenging activity at 1.5 uM by ESR spin trapping assay. A digest of the protocol:
(§2)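 Hydroxyl radicals came from Fenton reaction (H2O2, EDTA, FeSO4 to start) with DMPO spin trap. Samples in ACN (stocks 0.03–0.3 mM) gave final 1.5, 2.5, 5.0 or 15.0 μM; ACN alone served as control. ESR signal was taken as the ratio of the DMPO adduct second-singlet amplitude to the TEMPO (2 μM, daily reference) first-singlet amplitude.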

The nature of data set [6]: Antioxidant activity assessed as hydroxyl radical scavenging activity at 2.5 uM by ESR spin trapping assay. In outline:
as §2

A short description of data set [7]: Antioxidant activity assessed as hydroxyl radical scavenging activity at 5 uM by ESR spin trapping assay. A digest of the protocol: as §2
Data set [8] can be described thus: Antioxidant activity assessed as hydroxyl radical scavenging activity at 15 uM by ESR spin trapping assay. In outline:
as §2

Data set [9] is described as follows: Antioxidant activity assessed as superoxide anion radical scavenging activity at 40 uM measured as rate constant recorded every min for 7 mins by nitroblue tetrazolium assay (reference value: 0.188 +/- 0.001 /min). A digest of the protocol: (§3)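 Superoxide came from hypoxanthine/xanthine oxidase (2 mM HPX, 0.56 U·mL−1 XOD stocks) with 0.34 mM NBT in 50 mM phosphate buffer pH 7.4. A560 was read every minute for 7 min. Pseudo-first-order rate constant k1 and final NBTH2 absorbance (t → ∞) came from curve-fitting absorbance vs time, with antioxidant at 40, 80 or 160 μM.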

The nature of data set [10]: Antioxidant activity assessed as superoxide anion radical scavenging activity at 80 uM measured as rate constant recorded every min for 7 mins by nitroblue tetrazolium assay (reference value: 0.188 +/- 0.001 /min). A digest of the protocol:
as §3

Data set [11] can be described thus: Antioxidant activity assessed as superoxide anion radical scavenging activity at 160 uM measured as rate constant recorded every min for 7 mins by nitroblue tetrazolium assay (reference value: 0.188 +/- 0.001 /min). In outline:
as §3

Data set [12] is described as follows: Antioxidant activity assessed as superoxide anion radical scavenging activity at 40 uM measured as absorbance (t > infinity) recorded every min for 7 mins by nitroblue tetrazolium assay (reference value: 1.9 +/- 0.01). In outline: as §3
Data set [13] can be described thus: Antioxidant activity assessed as superoxide anion radical scavenging activity at 80 uM measured as absorbance (t > infinity) recorded every min for 7 mins by nitroblue tetrazolium assay (reference value: 1.9 +/- 0.01). A digest of the protocol: as §3
Data set [14] can be described thus: Antioxidant activity assessed as superoxide anion radical scavenging activity at 160 uM measured as absorbance (t > infinity) recorded every min for 7 mins by nitroblue tetrazolium assay (reference value: 1.9 +/- 0.01). A digest of the protocol: as §3
Data set [15] is described as follows: Antioxidant activity assessed as superoxide anion radical scavenging activity measured as rate constant recorded every min for 7 mins by nitroblue tetrazolium assay. In outline:
as §3

SMILES strings stand for the structures.

For `CCOC(=O)/C=C/c1ccc(O)c(OC)c1` [ETHYL FERULATE], the K in data set [1] turned out to be 13000 M⁻¹ s⁻¹; in data set [9], 0.14 min⁻¹; in data set [10], 0.16 min⁻¹; in data set [11], 0.13 min⁻¹. For the same compound, the Activity in data set [2] stood at 0.992; in data set [3], 0.851; in [4], 0.58; in data set [5] it was 19%; in [6], 29%; in data set [7], 36%. In addition, the Activity in [8] stood at 42%; in data set [12] it was 1.9; in data set [13], 1.7; in [14], 1.6.

Take `COc1cc(/C=C/C(=O)O[C@H]2CC[C@@]3(C)[C@@H](CC[C@@H]4[C@@H]3CC[C@]3(C)[C@@H]([C@H](C)CC[C@@H](C)C(C)C)CC[C@@H]43)C2)ccc1O`: the K in data set [1] was 18000 M⁻¹ s⁻¹; in data set [9], 0.13 min⁻¹; in data set [10], 0.19 min⁻¹; in [11], 0.13 min⁻¹. The Activity turned out to be 1.198 in data set [2]; 1.091 in [3]; 0.79 in [4]; 23% in data set [5]; 27% in [6]; 34% in data set [7]. For the same compound, the Activity was 43% in data set [8], 1.89 in data set [12], 1.47 in data set [13] and 1.57 in data set [14].

In the case of `COc1cc(/C=C/C(=O)O)ccc1O` [FERULATE], the K in data set [1] came out at 12000 M⁻¹ s⁻¹; in [9], 0.2 min⁻¹; in data set [10], 0.14 min⁻¹; in data set [11], 0.19 min⁻¹. In addition, the Activity is on record as 1.232 in [2]; 0.913 in data set [3]; 0.53 in data set [4]; 23% in [5]; 26% in data set [6]; 33% in [7]. Moreover, the Activity in data set [8] was determined as 40%; in data set [12], 1.27; in data set [13] it was 1.4; in data set [14], 1.03.

On to `COc1cc(/C=C/C(=O)O[C@H]2CC[C@@]3(C)C(=CC[C@H]4[C@@H]5CC[C@H]([C@H](C)CC[C@@H](C)C(C)C)[C@@]5(C)CC[C@@H]43)C2)ccc1O`, for which the K came to 13000 M⁻¹ s⁻¹ in data set [1], 0.17 min⁻¹ in [9], 0.18 min⁻¹ in data set [10] and 0.13 min⁻¹ in data set [11]. Also, the Activity is 1.273 in [2]; 1.045 in data set [3]; 0.7 in data set [4]; 21% in data set [5]; 25% in data set [6]; 29% in data set [7]. Moreover, the Activity is 39% in [8]; 1.65 in data set [12]; 1.4 in data set [13]; 1.19 in data set [14]; “Dose-dependent effect” in data set [15].

For the compound `COC(=O)/C=C/c1ccc(O)c(OC)c1`, the K in [1] came out at 14000 M⁻¹ s⁻¹; in [9], 0.15 min⁻¹; in data set [10], 0.15 min⁻¹; in data set [11], 0.14 min⁻¹. Further, the Activity in [2] was 1.008; in data set [3], 0.896; in data set [4], 0.57; in data set [5] it was 19%; in data set [6], 31%; in data set [7], 36%. The Activity in [8] was found to be 43%; in data set [12], 1.9; in [13], 1.72; in data set [14], 1.6.

Regarding `CC[C@H](CC[C@@H](C)[C@H]1CC[C@H]2[C@@H]3CC=C4C[C@@H](OC(=O)/C=C/c5ccc(O)c(OC)c5)CC[C@]4(C)[C@H]3CC[C@]12C)C(C)C`, the K was 13000 M⁻¹ s⁻¹ in [1], 0.19 min⁻¹ in data set [9], 0.19 min⁻¹ in data set [10] and 0.13 min⁻¹ in [11]. In addition, the Activity in data set [2] is reported as 1.298; in [3] it was 0.944; in [4], 0.64; in data set [5], 20%; in data set [6] it was 24%; in [7], 31%. Moreover, the Activity in data set [8] is given as 43%; in [12], 1.64; in data set [13], 1.38; in data set [14] it was 1.16; in [15] it was “Dose-dependent effect”.

Turning to `CC[C@H](/C=C/[C@@H](C)[C@H]1CC[C@H]2[C@@H]3CC=C4C[C@@H](OC(=O)/C=C/c5ccc(O)c(OC)c5)CC[C@]4(C)[C@H]3CC[C@]12C)C(C)C`, the K is 12000 M⁻¹ s⁻¹ in [1], 0.18 min⁻¹ in data set [9], 0.11 min⁻¹ in [10] and 0.11 min⁻¹ in [11]. In addition, the Activity in data set [2] is on record as 1.144; in data set [3] it was 1.01; in [4], 0.72; in [5] it was 23%; in data set [6] it was 26%; in data set [7], 30%. In addition, the Activity in data set [8] is recorded as 44%; in data set [12], 1.68; in [13], 1.76; in data set [14] it was 1.78; in [15] it was “Dose-dependent effect”.

In the case of `CC[C@H](CC[C@@H](C)[C@H]1CC[C@H]2[C@@H]3CC[C@H]4C[C@@H](OC(=O)/C=C/c5ccc(O)c(OC)c5)CC[C@]4(C)[C@H]3CC[C@]12C)C(C)C`, the K in data set [1] was determined as 15000 M⁻¹ s⁻¹; in data set [9], 0.14 min⁻¹; in data set [10] it was 0.21 min⁻¹; in data set [11], 0.14 min⁻¹. For the same compound, the Activity worked out at 1.156 in data set [2]; 0.991 in data set [3]; 0.64 in data set [4]; 22% in [5]; 25% in [6]; 28% in [7]. Also, the Activity is 40% in [8], 1.85 in data set [12], 1.35 in data set [13] and 1.47 in [14].

As for `COc1cc(/C=C/C(=O)O[C@H]2CC[C@@]3(C)C(=CC[C@H]4[C@@H]5CC[C@H]([C@H](C)CCCC(C)C)[C@@]5(C)CC[C@@H]43)C2)ccc1O`, the K in data set [1] amounted to 12000 M⁻¹ s⁻¹; in data set [9], 0.17 min⁻¹; in data set [10], 0.11 min⁻¹; in data set [11], 0.11 min⁻¹. Besides, the Activity in data set [2] was found to be 1.245; in data set [3], 0.979; in [4] it was 0.74; in data set [5] it was 24%; in data set [6], 24%; in data set [7], 30%. In addition, the Activity in [8] is on record as 40%; in [12] it was 1.76; in [13] it was 1.71; in data set [14], 1.82; in [15] it was “Dose-dependent effect”.

With `Oc1cccc(O)c1O` [PYROGALLOL], in data set [1], the K was 120000 M⁻¹ s⁻¹.

The values are drawn from ChEMBL document CHEMBL3797046, “Antioxidant Activity of Individual Steryl Ferulates from Various Cereal Grain Sources” (J Nat Prod, 2016).
